Results of several laboratories.
Compare with care: the assays were run in different laboratories.
Target: Dual specificity protein kinase CLK4 (CLK4, Homo sapiens, UniProt Q9HAZ1)

SMILES | effect on | mode | method | concentration | endpoint | value
C#Cc1n[nH]c2c(-c3cn([C@@H](C)c4ccccc4)c(=O)[nH]c3=O)cc(F)cc12 | enzyme activity | inhibitor |  | 0.1 µM | inhibition | -0.9%
CC(C)(C)c1cc(C=C(C#N)C#N)cc(Br)c1O | enzyme activity | inhibitor |  | 0.5 µM | remaining activity | 88.6%
Nc1ncc(-c2nc(N3CCOCC3)nc(N3CCOCC3)n2)c(C(F)F)n1 | binding |  | competition with immobilised ligand | 10 µM | remaining binding | 30%
C#Cc1n[nH]c2c(-c3cn([C@@H](C)c4ccccn4)c(=O)[nH]c3=O)cc(F)cc12 | enzyme activity | inhibitor |  | 0.1 µM | inhibition | 8.9%
COc1ncccc1-c1cnn2ccc(N3CCN(C(=O)OC(C)C)CC3)nc12 | binding |  | competition with immobilised ligand | 1 µM | remaining binding | 98%
Cc1nn(C)cc1-c1nc2c(N3CCN(Cc4ccc(Cl)cc4)CC3)c(Cl)cnc2[nH]1 | binding |  | competition with immobilised ligand | 1 µM | remaining binding | 100%
COc1cc(Nc2ncc(F)c(Nc3ccc4c(n3)NC(=O)C(C)(C)O4)n2)cc(OC)c1OC | binding |  | competition with immobilised ligand | 10 µM | inhibition | 85%
O=c1[nH]c2ccccc2n1C1CCN(Cc2ccc(-c3[nH]c4cc5ncnc5cc4nc3-c3ccccc3)cc2)CC1 | cell-free assay |  |  | 0.5 µM | remaining signal | 92.8%
Cn1cncc1[C@@](O)(COc1ccc(C#N)cc1-c1ccc(OC(F)(F)F)cc1)c1ccc(C#N)cc1 | cell-free assay |  | competition with immobilised ligand | 1 µM | remaining binding | 96%
